# PubChem BioAssay
# Values without a mark were called inactive.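 How the source made its calls: active means viability at or below 30% in both replicate assays; inconclusive means viability at or below 30% in just one of the two assays; inactive means the rest.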
# Test: HUVEC growth inhibition – cell-based, human, primary screen (AID 575);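 further: 100% = median of untreated cell wells with 0.1% DMSO on each plate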
# Settings: HUVEC proliferation, CellTiter-Glo luminescence, 72 h; at 10 µM; hits give low values
# Method in brief: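 Test system: primary human umbilical vein endothelial cells; medium: endothelial basal medium with 2% FBS plus growth supplements; dosing: 10 µM compound only; times: 72 h treatment at 37 °C; signal: CTG luminescence; read-out: % viability relative to median vehicle-well signal on each plate; control set: vehicle and MePR control wells; plate: 384-well, collagen-coated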
row,SMILES,viability [%]
1,O=C(NCCO)c1scc2c1OCCO2,91.8
2,CN(c1ccccc1)S(=O)(=O)c1ccc(C(=O)OCC(=O)NCc2ccco2)cc1,88.5
3,Clc1ccc(SCCn2ccnc2)cc1,94.3
4,CC(C)(CO)NC(=O)CCCOc1ccc(Cl)cc1Cl,84.5
5,Cc1ccccc1NC(=O)CSc1nc(N)c(C#N)c(-c2cccs2)c1C#N,72.3
6,CCN(CC)C(=O)CSc1nc2ccc(NC(=O)CSc3nccn3C)cc2s1,68.2
7,Cc1cc(Oc2ccccc2)nc(-c2ccccc2)n1,92.7
8,COc1ccc(S(=O)(=O)CCC(=O)O)cc1,93.7
9,O=C(Nc1ccc(OC(=O)c2ccco2)cc1)c1ccco1,103
10,CCCc1nnc(SCC(=O)N2CCOCC2)n1Cc1ccco1,109
11,Cc1ccc(S(=O)(=O)N2CCC(C(=O)N3CCC[C@H]3C(=O)NCc3ccccc3)CC2)cc1,101
12,C=C(C)Cn1c(N2CCN(CC)CC2)nc2c1c(=O)[nH]c(=O)n2C,80
13,Cc1cc2oc(=O)cc(CN3CCN(Cc4ccc5c(c4)OCO5)CC3)c2cc1C,84.3
14,Cn1c(=O)c(C(=O)Nc2cccnc2)c(O)c2ccccc21,105
15,C=Cn1c(C(=O)O)cc(CC)c1-c1ccccc1,100
16,COc1ccccc1N1C(=O)CC(Sc2nc(C)cc(C)n2)C1=O (configuration not stated),102
17,COc1cccc(NC(=O)NC2(C(F)(F)F)Oc3ccccc3O2)c1,69.1
